Experimental data as given in ChEMBL document CHEMBL1240528, “Discovery of novel 5-benzylidenerhodanine and 5-benzylidenethiazolidine-2,4-dione inhibitors of MurD ligase” (J Med Chem, 2010).

How the values were obtained:
Escherichia coli [1] = experiment: Inhibition of Escherichia coli MurD ligase assessed as residual activity at 250 uM by colorimetry; values are per cent of control
Staphylococcus aureus = experiment: Antimicrobial activity against Staphylococcus aureus ATCC 29213 by microdilution method; type: functional; details: in the assay text read “macrodilution” for “microdilution”
Method in brief: (§1)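 Broth macrodilution in cation-adjusted Mueller–Hinton broth. Stock 2 mg/mL in DMSO, serially diluted to final 0.016–128 μg/mL. Inoculum from four colonies of a fresh overnight culture, adjusted to 0.5 McFarland and diluted to approximately 10^5 CFU/mL, then mixed 1:1 with drug. Incubated 35 C for 18–24 h. MIC is the lowest concentration giving complete inhibition of visible growth. QC with S. aureus ATCC 29213 and gentamicin.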

[2] = Inhibition of Escherichia coli MurD ligase assessed as residual activity by colorimetry
Method in brief: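 Malachite green orthophosphate detection with purified E. coli MurD. Substrates 80 μM UDP-MurNAc-L-Ala, 100 μM D-Glu, 400 μM ATP; 5% DMSO final. Incubated 37 C for 15 min, A650 read. IC50 from seven concentrations run in triplicate.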

Escherichia coli [3] = experiment: Antimicrobial activity against Escherichia coli ATCC 25922 by microdilution method; type: functional; details: in the assay text read “macrodilution” for “microdilution”
Method in brief: as §1

Enterococcus faecalis = experiment: Antimicrobial activity against Enterococcus faecalis ATCC 29212 by macrodilution method
Pseudomonas aeruginosa = experiment: Antimicrobial activity against Pseudomonas aeruginosa ATCC 27853 by microdilution method; type: functional; details: in the assay text read “macrodilution” for “microdilution”
Method in brief: as §1

[4] = Inhibition of Escherichia coli MurD ligase assessed as conversion of D-[14C]Glu to UDP-MurNac-L-Ala by radioactivity assay
Method in brief: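 Incubated 37 C for 30 min, stopped with acetic acid. Substrate and product separated by TLC and quantified by radioactivity scanning. IC50 from residual activities at seven concentrations.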

A residual activity (Escherichia coli [1]) of 70% was found for O=C(O)CC[C@@H](NC(=O)c1ccc(CNc2ccc(/C=C3\SC(=O)NC3=O)cc2)cc1)C(=O)O in this work.
With O=C(O)CC[C@@H](NC(=O)c1ccc(CNc2cccc(/C=C3\SC(=S)NC3=O)c2)cc1)C(=O)O the MIC (Staphylococcus aureus) was > 128 µg/mL, the IC50 [2] was 174 µM and the MIC (Escherichia coli [3]) was > 128 µg/mL. For the same compound, the MIC (Enterococcus faecalis) was > 128 µg/mL and the MIC (Pseudomonas aeruginosa) was > 128 µg/mL.
A residual activity (Escherichia coli [1]) of 39% was found for O=C(O)CC[C@@H](NC(=O)c1cccc(CNc2cccc(/C=C3\SC(=S)NC3=O)c2)c1)C(=O)O in this work.
A residual activity (Escherichia coli [1]) of 87% was found for O=C(O)CC[C@H](NC(=O)c1ccc(CNc2cccc(/C=C3\SC(=O)NC3=O)c2)cc1)C(=O)O in this work.
A residual activity (Escherichia coli [1]) of 74% was found for O=C(O)CC[C@@H](NC(=O)c1ccc(CNc2ccc(/C=C3\SC(=S)NC3=O)cc2)cc1)C(=O)O in this work.
A residual activity (Escherichia coli [1]) of 87% was found for O=C(O)CC[C@@H](NC(=O)c1cccc(CNc2cccc(/C=C3\SC(=O)NC3=O)c2)c1)C(=O)O in this work.
A residual activity (Escherichia coli [1]) of 68% was found for O=C(O)CC[C@H](NC(=O)c1ccc(CNc2ccc(/C=C3\SC(=S)NC3=O)cc2)cc1)C(=O)O in this work.
In the case of O=C(O)CC[C@@H](NC(=O)c1cccc(CNc2ccc(/C=C3\SC(=S)NC3=O)cc2)c1)C(=O)O, the MIC (Staphylococcus aureus) is reported as > 128 µg/mL, the IC50 [4] is reported as 49 µM and the IC50 [2] is reported as 45 µM. For the same compound, the MIC (Escherichia coli [3]) was > 128 µg/mL, the MIC (Enterococcus faecalis) was > 128 µg/mL and the MIC (Pseudomonas aeruginosa) was > 128 µg/mL.
A residual activity (Escherichia coli [1]) of 85% was found for O=C(O)CC[C@@H](NC(=O)c1ccc(CNc2cccc(/C=C3\SC(=O)NC3=O)c2)cc1)C(=O)O in this work.
An IC50 [4] of 35 µM was found for O=C(O)CC[C@@H](NC(=O)c1cccc(CNc2ccc(/C=C3\SC(=O)NC3=O)cc2)c1)C(=O)O in this work.
An IC50 [2] of 206 µM was found for O=C(O)CC[C@H](NC(=O)c1ccc(CNc2cccc(/C=C3\SC(=S)NC3=O)c2)cc1)C(=O)O in this work.
A residual activity (Escherichia coli [1]) of 88% was found for O=C(O)CC[C@H](NC(=O)c1ccc(CNc2ccc(/C=C3\SC(=O)NC3=O)cc2)cc1)C(=O)O in this work.
